Hits are enriched below; roughly 3.7% of the tested compounds scored in any of these assays.
MC4R antag cAMP: human MC4R antagonism in cAMP assay. P32245. MC4R-expressing cells, MTII-stimulated cAMP, LANCE TR-FRET. inhibition, % at 6.5 µM. actives 0.48% (n = 360,000);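 active = inhibition above its plate's cutoff, the mean of tested wells on that plate plus 3 SD, cut at about 29% in these data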;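 also: 0% = Melanotan II alone and 100% = Melanotan II plus saturating MCL0020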
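System: U2OS-MC4R stable cell line; Technique: Eu-cAMP/anti-cAMP TR-FRET, emission 671 nm; Repeats: single well per compound; Also added: Melanotan II; Dosing: one concentration, 6.5 µM nominal; Schedule: 30-min compound, 1-h challenge, 1-h detection, room temperature.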
Myeloid diff 2: promotes myeloid progenitor differentiation. ER-HoxA9 myeloid progenitors, lysozyme-GFP differentiation, flow cytometry. AID 624256. calls only at 10 µM. actives 1% (n = 360,000);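 active = normalized GFP-positive differentiation at or above the plate's own cutoff, the solvent-only control mean plus 3 SD; inconclusive = no clear call, values can overlap the other calls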;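 also: cells exposed to compound for four days before flow analysis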
Exocytosis inh: blocks lytic granule exocytosis; actives 0.66% (n = 360,000); AID 651702; inhibition, % at 10 µM; TALL-104 LAMP-1 surface exposure, flow cytometry; cells stimulated with thapsigargin and PMA;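 active = inhibition above about 55%, limit read from the data; inconclusive = no clear call, values can overlap the other calls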
EBI2 antag: EBI2 (human) antagonism; P32249; EBI2 beta-arrestin recruitment, luminescence, 7a,25-OHC stimulated; actives 0.81% (n = 360,000); AID 651636; inhibition, % at 5 µM; in the data active = inhibition above about 38%;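 also: enzyme fragment complementation signal reports receptor beta-arrestin coupling in cells; 0% = agonist plus DMSO wells and 100% = wells without agonist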
MC4R barr agon: agonists of human melanocortin 4 receptor (MC4R) beta-arrestin | AID 540308 | P32245 | activation, % at 8.9 µM | U2OS MC4R beta-arrestin complementation, luminescence; percent of melanotan II response, DMSO zero | actives 0.98% (n = 360,000);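 active = activation above a per-plate cutoff, the mean activation of sample wells on that plate plus 3 SD, cut at about 8% in these data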
MC4R barr conf: human MC4R beta-arrestin agonism confirmation; U2OS MC4R beta-arrestin recruitment, luminescence; scaled DMSO 0%, Melanotan II 100%; actives 31% (n = 2,400); shares compounds with MC4R barr agon; activation, % at 8.9 µM;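 active = mean activation across replicates above the hit cutoff set in the earlier primary screen, cut at about 8% in these data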
MOR-DOR barr ag: counter-screen for MC4R agonists: agonists of mu-delta opioid heterodimer; actives 5.8% (n = 2,400); activation, % at 9.2 µM; shares compounds with MC4R barr agon; U2OS PathHunter beta-arrestin, beta-gal luminescence; percent of deltorphin B response, DMSO zero;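 active = mean activation across replicates exceeds the hit threshold derived in the earlier primary screen, cut at about 18% in these data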;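 also: 100% = deltorphin B at 0.9 µM final and 0% = DMSO alone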
Active calls of the source: *; i = inactive; ? = inconclusive; . = no result shown; ! = not active in a repeat.

SMILES	MC4R antag cAMP	Myeloid diff 2	Exocytosis inh	EBI2 antag	MC4R barr agon	MC4R barr conf	MOR-DOR barr ag
O=C(Nc1ccc(O)c2c(=O)cc(-c3ccccc3Cl)oc12)c1cccc(Cl)c1	-2	i	3	-29	0	.	.
NC(Cc1ccc(Cl)cc1)c1csc(NC(=O)Nc2ccccc2-c2ccccc2)n1 (centres undefined)	13	i	-8	-7	19*	11*	9
O=C1N[C@H](Cc2ccccc2)COC(=O)[C@@H](Cc2ccc(F)cc2)CC/C=C/C[C@H]1CC(=O)N(CCO)Cc1ccccc1	13	i	-4	11	-1	.	.
NC(CCc1ccccc1)c1csc(NC(=O)Nc2ccccc2Oc2ccccc2)n1 (centres undefined)	12	i	9	-6	18*	4	25*
COc1cc(/C=N/Nc2cc(C)nc(NS(=O)(=O)c3ccc(C)cc3)n2)ccc1O	10	i	-1	-21	1	.	.
Cc1c(CCOC(=O)CC23CC4CC(CC(C)(C4)C2)C3)sc[n+]1CC(=O)c1ccccc1	-4	i	97*	-5	9.8*	20*	5
CCOc1ccc(C(=O)CCC(=O)N2CCN(c3ncccn3)CC2)cc1	-1	i	-11	-8	-2	.	.
CN1CCN(S(=O)(=O)c2ccc3ccccc3c2)CC1	5	i	-1	2	-1	.	.
Oc1ccc(N2CCN(c3ncnc4sc(-c5ccccc5)cc34)CC2)cc1	4	i	1	16	48*	34*	12
CCc1ccccc1NC(=O)C1C2C=CC(O2)C1C(=O)O (centres undefined)	7	i	-10	-11	-1	.	.
CCN(CC)S(=O)(=O)c1ccc(C)c(NC(=O)CSc2ncc(C(F)(F)F)cc2Cl)c1	13	i	0	0	9.8*	6	4
COCc1ccc(C(=O)Nc2ccc(C(=O)O)cc2)o1	0	i	-4	-4	-1	.	.
N#Cc1c(-c2ccco2)cc(C2CC2)nc1SCC(=O)c1ccccc1	1	i	0	9	18*	8	4
CNC(=O)C(=O)NCCCN1CCOCC1	-2	i	2	-5	0	.	.
O=C(c1cc(-c2ccccc2Cl)on1)N1CCCC1	-1	i	-4	3	-1	.	.
Cc1cccc(OCCNc2ccc(C(F)(F)F)cc2[N+](=O)[O-])c1	12	i	4	-4	3	.	.
CC(/C=C1\SC(=S)N(NC(=O)c2cccc(O)c2)C1=O)=C\c1ccccc1	10	i	9	6	9.8*	2	5
CCc1nnc(NC(=O)c2ccc(COc3cccc(C)c3)o2)s1	19	i	7	1	14*	3	2
CC1CCCCC1NC(=O)CCn1ccc2cc(S(=O)(=O)N3CCCC3)ccc21 (centres undefined)	4	i	20	-16	-1	.	.
CC1CCCC(C)N1C(=O)COC(=O)c1n[nH]c(=O)c2ccccc12 (centres undefined)	-15	i	3	0	-1	.	.
O=C(c1ccc(COc2ccc3ccccc3c2)o1)N1N=C(C(F)F)CC1(O)C(F)F (centres undefined)	-4	i	1	3	30*	16*	6
CCc1c(C)nc2ncnn2c1Nc1ccc(C)cc1	1	i	0	-3	-1	.	.
OCCNc1c2ccccc2nc2c(F)c(F)c(F)c(F)c12	-27	.	-2	-7	0	.	.
O=S1(=O)C[C@H](N2CCN(CCO)CC2)[C@@H](COCc2ccccc2)N1	.	i	0	0	.	.	.
C[C@H](NC(=O)[C@@H]1Cc2ccccc2CN1)C(=O)Nc1ccc2c(c1)OCO2	0	i	2	3	-1	.	.
CCN1CCN(Cc2ccc(NC(=O)c3cc(NC(=O)c4cncc(-c5ccc(C#N)cc5)c4)cc(OC)c3)cc2C(F)(F)F)CC1	3	i	-6	-38	13*!	20*	13
Cc1occc1-c1nnc(SCC(=O)Nc2nc(C(C)(C)C)cs2)o1	21	i	-1	-1	12*	4	6

Source: PubChem (several laboratories)
